1 molecule from ChEMBL document CHEMBL5335790, “Design, synthesis and biological evaluation of novel 2,4-thiazolidinedione derivatives able to target the human BAG3 protein” (Eur J Med Chem, 2023) can be followed below.

As usually defined, the inhibition is the drop in the measured response relative to a control, in per cent. For orientation: GI50 means the concentration at which growth is held to half of that of the control. One may read the Kd as a measure of binding affinity in units of concentration.

Data set [1] deals with HD-MB03. Put plainly: Cytotoxicity against human HD-MB03 cells assessed as inhibition of cell growth at 10 uM incubated for 72 hrs by resazurin dye based analysis relative to control. The data set is classed as functional. In outline: (§1)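 Resazurin viability in HD-MB03 cells, 2000/well, single-agent arm of the 6x6 matrix. Inhibitor was added 24 h after seeding, in a 6-point 2-fold series, duplicates, two independent experiments. After 72 h exposure, resazurin was added at 44 µM final for 3 h at 37 °C and fluorescence read at 590 nm. Viability normalized to 1 µM bortezomib and 0.5% DMSO controls.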
Background: Alamar Blue is a resazurin reagent that responds to reducing activity.

The target in data set [2] is T1, BAG family molecular chaperone regulator 3 (Homo sapiens, UniProt O95817). Put plainly: Binding affinity to C-terminal His tagged human BAG3 transfected in HEK293T cells assessed as protein-ligand complex formation by measuring saturated protein magnetization via intermolecular spin-diffusion at 125 uM by STD NMR experiment.
Data set [3] deals with HD-MB03. Put plainly: Sensitization of chemotherapy induced cytotoxicity against human HD-MB03 cells assessed as inhibition of cell growth at 1.25 uM incubated for 72 hrs in presence of 2 unit of vincristine, etoposide, cisplatin, cyclophosphamide by resazurin dye based analysis (reference value: 97.7 +/- 1.3%). The data set is classed as functional.
Data set [4] has as its system HD-MB03. Put plainly: Sensitization of chemotherapy induced cytotoxicity against human HD-MB03 cells assessed as inhibition of cell growth at 20 uM incubated for 72 hrs in presence of 1 unit of vincristine, etoposide, cisplatin, cyclophosphamide by resazurin dye based analysis (reference value: 91.53 +/- 1.15%). It counts as functional.
In data set [5] the test system is HD-MB03. The data set is described as follows: Cytotoxicity against human HD-MB03 cells assessed as inhibition of cell growth at 5 uM incubated for 72 hrs by resazurin dye based analysis relative to control. It counts as functional. The gist of the method:
as §1

Data set [6] concerns HD-MB03. Put plainly: Sensitization of chemotherapy induced cytotoxicity against human HD-MB03 cells assessed as inhibition of cell growth at 20 uM incubated for 72 hrs in presence of 0.5 unit of vincristine, etoposide, cisplatin, cyclophosphamide by resazurin dye based analysis (reference value: 83.74+/- 0.54%). It counts as functional.
The test system of data set [7] is HD-MB03. The data set is described as follows: Sensitization of chemotherapy induced cytotoxicity against human HD-MB03 cells assessed as inhibition of cell growth at 10 uM incubated for 72 hrs in presence of 1 unit of vincristine, etoposide, cisplatin, cyclophosphamide by resazurin dye based analysis (reference value: 91.53 +/- 1.15%). The data set is classed as functional.

Data set [8] concerns HD-MB03. Put plainly: Sensitization of chemotherapy induced cytotoxicity against human HD-MB03 cells assessed as inhibition of cell growth at 2.5 uM incubated for 72 hrs in presence of 0.5 unit of vincristine, etoposide, cisplatin, cyclophosphamide by resazurin dye based analysis (reference value: 83.74+/- 0.54%). The data set is classed as functional.
Data set [9] relates to HD-MB03. Put plainly: Induction of autophagy in human HD-MB03 cells assessed as autophagic vacuole formation at 20 uM incubated for 24 hrs by bright field imaging analysis. It counts as functional, cell-based.
In data set [10] the test system is HD-MB03. The data set is described as follows: Induction of cell cycle arrest in human HD-MB03 cells assessed as accumulation of cells at G2/M phase at 10 uM incubated for 72 hrs by RNase/PI staining based cytofluorimetric analysis (reference value: 4.4%). The data set is classed as functional.
For data set [11], the system named is HD-MB03. The data set is described as follows: Sensitization of chemotherapy induced cytotoxicity against human HD-MB03 cells assessed as inhibition of cell growth at 2.5 uM incubated for 72 hrs in presence of 1 unit of vincristine, etoposide, cisplatin, cyclophosphamide by resazurin dye based analysis (reference value: 91.53 +/- 1.15%). The data set is classed as functional.

The subject of data set [12] is HD-MB03. The data set is described as follows: Cytotoxicity against human HD-MB03 cells assessed as inhibition of cell growth at 2.5 uM incubated for 72 hrs by resazurin dye based analysis relative to control. It counts as functional. In outline:
as §1

Data set [13] deals with HD-MB03. Put plainly: Cytotoxicity against human HD-MB03 cells assessed as inhibition of cell growth at 1.25 uM incubated for 72 hrs by resazurin dye based analysis relative to control. It counts as functional. The gist of the method:
as §1

Data set [14] relates to HD-MB03. Put plainly: Induction of cell cycle arrest in human HD-MB03 cells assessed as accumulation of cells at G1 phase at 10 uM incubated for 48 hrs by RNase/PI staining based cytofluorimetric analysis (reference value: 54.7%). It counts as functional.
Data set [15] concerns HD-MB03. The data set is described as follows: Induction of apoptosis in human HD-MB03 cells assessed as membrane blebbing at 20 uM incubated for 24 hrs in presence of chloroquine by bright field imaging analysis. It counts as functional, cell-based.
For data set [16], the system named is HD-MB03. The data set is described as follows: Antiproliferative activity against human HD-MB03 cells assessed as cell growth inhibition incubated for 72 hrs by resazurin dye based analysis. The data set is classed as functional. In outline: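 Cells seeded at 2000/well, treated 24 h later with compounds in a 6-point 2-fold dose series, duplicate wells, two independent experiments. After 72 h, resazurin was added at 44 µM final for 3 h at 37 °C and fluorescence was read at 590 nm. Viability was normalized to 1 µM bortezomib (positive) and 0.5% DMSO (negative) controls. GI50 is the mean ± SEM of dose-response curves.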

Data set [17] can be described thus: Cytotoxicity against PHA stimulated human PBMC cells assessed as cell growth inhibition incubated for 72 hrs by MTT assay. It counts as toxicity, cell-based.
The test system of data set [18] is HD-MB03. The data set is described as follows: Induction of cell cycle arrest in human HD-MB03 cells assessed as accumulation of cells at G1 phase at 10 uM incubated for 72 hrs by RNase/PI staining based cytofluorimetric analysis (reference value: 54.7%). The data set is classed as functional.
Data set [19] has as its system HD-MB03. The data set is described as follows: Sensitization of chemotherapy induced cytotoxicity against human HD-MB03 cells assessed as inhibition of cell growth at 20 uM incubated for 72 hrs in presence of 0.25 unit of vincristine, etoposide, cisplatin, cyclophosphamide by resazurin dye based analysis (reference value: 73.44 +/- 0.92%). The data set is classed as functional.

The target of data set [20] is T1, BAG family molecular chaperone regulator 3. The data set is described as follows: Binding affinity to C-terminal His tagged human BAG3 transfected in HEK293T cells assessed as intermolecular nuclear overhauser effect mediated protein magnetization at 125 uM by waterLOGSY experiment. The data set is classed as cell-based. In outline:
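Ligand-observed NMR in 50 mM sodium phosphate pH 7.8, 150 mM NaCl, 0.04% NaN3, 1.3% DMSO-d6, 5% D2O. Compound at 125 µM with 5 µM BAG3-His (HEK-293T expressed, purified by IMAC and SEC), each also run without protein. WaterLOGSY used 240 scans, 1.5 s mixing and water inversion at 4.7 ppm. STD used 256 scans with protein saturation at 0.4 ppm.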

Data set [21] shares this target. Put plainly: Binding affinity to CM4 sensorchip immobilized glycosylated C-terminal His tagged human BAG3 transfected in HEK293T cells assessed as dissociation constant by SPR analysis. The gist of the method:
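SPR single-cycle kinetics on CM4-immobilized HEK-293T-expressed BAG3-His. Increasing compound concentrations in PBS with 5% DMSO and 0.05% P20 were injected at 30 µL/min without regeneration between injections, with blank subtraction. Kd from steady-state analysis, reported as mean ± SEM and compared by Student t-test.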
In general terms: In SPR one partner is held on a chip, and binding of the other changes the refractive index at the surface.

The test system of data set [22] is HD-MB03. Put plainly: Induction of autophagy in human HD-MB03 cells assessed as increase in LC3 green fluorescence at 20 uM incubated for 24 hrs in presence of chloroquine by immunofluorescence analysis. It counts as functional, cell-based. The gist of the method:
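HD-MB03 cells transfected with a fluorescent LC3 plasmid, then treated 24 h later with 20 µM, alone or with chloroquine, for 24 h. Live cells stained 30 min with 50 nM LysoTracker Red and 10 µM Hoechst, then imaged by confocal microscopy. Fluorescence per field was expressed relative to DMSO control set to 1. Mean ± SD of three experiments; 2-way ANOVA.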

The source made the active and inactive calls. The rule behind the calls is not given here.

T1 sequence (O95817 whole entry, the tested form may be a part): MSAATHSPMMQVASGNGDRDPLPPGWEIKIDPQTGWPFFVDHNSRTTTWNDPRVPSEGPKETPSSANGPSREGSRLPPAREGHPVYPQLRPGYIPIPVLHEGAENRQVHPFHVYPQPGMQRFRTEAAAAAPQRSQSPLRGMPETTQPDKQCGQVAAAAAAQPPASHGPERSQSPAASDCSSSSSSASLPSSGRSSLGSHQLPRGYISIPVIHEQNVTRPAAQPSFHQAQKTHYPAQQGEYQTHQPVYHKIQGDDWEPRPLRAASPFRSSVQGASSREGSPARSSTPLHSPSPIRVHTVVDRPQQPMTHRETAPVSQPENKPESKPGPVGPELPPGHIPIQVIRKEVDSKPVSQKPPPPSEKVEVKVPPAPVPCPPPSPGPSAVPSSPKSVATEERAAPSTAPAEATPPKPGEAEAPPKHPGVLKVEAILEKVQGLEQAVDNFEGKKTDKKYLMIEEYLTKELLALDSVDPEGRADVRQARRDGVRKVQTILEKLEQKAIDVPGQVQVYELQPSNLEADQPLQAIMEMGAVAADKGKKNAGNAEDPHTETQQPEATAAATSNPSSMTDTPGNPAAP

For `CC(C(=O)N1CCOCC1)N1C(=O)S/C(=C\c2cccc(O)c2O)C1=O` (racemic), the inhibition at 10 µM with HD-MB03 [1] was determined as 26.8%; with HD-MB03 [7] it was 92%. Moreover, the result (in [2]; in the data set with HD-MB03 [9]; in the data set on HD-MB03 [15]; in [20]) was Active. For the same molecule, the values for the inhibition at 1.25 µM in the data set with HD-MB03 [3] and in the data set with HD-MB03 [13] were 96.6% and -11.8%, respectively. Moreover, the values for the inhibition at 20 µM in the data set on HD-MB03 [4], in the data set with HD-MB03 [6] and in the data set on HD-MB03 [19] were 89.1%, 87.7% and 80.8%, respectively. The inhibition at 5 µM in the data set with HD-MB03 [5] is 3%. Further, the inhibition at 2.5 µM with HD-MB03 [8] is 83.3%; in the data set on HD-MB03 [11], 92%; in the data set on HD-MB03 [12], -8.3%. The Activity in the data set with HD-MB03 [10] was determined as 1.2%; in the data set with HD-MB03 [14], 52.45%; in the data set on HD-MB03 [18] it was 74%. Also, the GI50 in the data set with HD-MB03 [16] amounted to 11.2 µM. The GI50 at 72 h in [17] is greater than 100 µM. Further, the Kd in data set [21] came to 45 µM. The result in the data set on HD-MB03 [22] was inactive.
